Test results taken from ChEMBL document CHEMBL1138525 (J Med Chem, 2009).
Calls of active or inactive are those of the source. No cut-off for these calls is given here.

Legend:
[1] = tested on: P2Y purinoceptor 2 (Homo sapiens), P41231 [UNDEFINED MUTATION]; experiment: Ratio of EC50 for N-terminal HA epitope-tagged human P2Y2 receptor C278S mutant to EC50 for wild type 3 human P2Y2 receptor
[2] = target: T1, P2Y purinoceptor 2 (Homo sapiens, UniProt P41231, C278S); experiment: Agonist activity at N-terminal HA epitope-tagged human P2Y2 receptor C278S mutant expressed in human 1321N1 cells assessed as increase in intracellular calcium level; type: functional, cell-based
T1 sequence (P41231 whole entry C278S): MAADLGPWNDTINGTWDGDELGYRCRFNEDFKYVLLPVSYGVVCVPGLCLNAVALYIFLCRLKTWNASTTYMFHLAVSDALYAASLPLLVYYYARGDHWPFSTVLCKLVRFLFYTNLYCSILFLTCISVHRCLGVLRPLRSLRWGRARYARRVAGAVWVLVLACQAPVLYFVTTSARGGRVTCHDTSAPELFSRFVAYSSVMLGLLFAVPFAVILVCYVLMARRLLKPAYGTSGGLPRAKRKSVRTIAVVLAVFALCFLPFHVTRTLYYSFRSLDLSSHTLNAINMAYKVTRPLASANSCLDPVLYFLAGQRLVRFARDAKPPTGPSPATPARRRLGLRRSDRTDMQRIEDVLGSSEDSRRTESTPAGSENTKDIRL
Procedure, shortened: (§1)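 1321N1 astrocytoma cells stably expressing mutant receptor (retroviral transfection, G418 selection), loaded with Oregon Green BAPTA-1/AM in Krebs-HEPES pH 7.4 for 1 h at room temperature. Plated at 150000 cells/well and held 20 min at 28 °C in the dark. Efficacy relative to 100 µM carbachol.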

[3] = tested on: P2Y purinoceptor 2 (Homo sapiens), P41231 [S296A]; experiment: Agonist activity at N-terminal HA epitope-tagged human P2Y2 receptor S296A mutant expressed in human 1321N1 cells assessed as increase in intracellular calcium level relative to carbachol; type: functional, cell-based
Chain of P2Y purinoceptor 2 (Homo sapiens), P41231 [S296A] (P41231 whole entry S296A): as the sequence (P41231 whole entry C278S) above, with S278C, S296A counted along it
Procedure, shortened: (§2)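 Retrovirally transduced stable 1321N1 astrocytoma lines (wild-type lines of differing expression, or mutants) in suspension, loaded with Oregon Green BAPTA-1/AM for 1 h at room temperature. Cells were plated at 150000 per well in Krebs-HEPES pH 7.4 and held 20 min at 28 °C in the dark. Agonist was then injected, with fluorescence read at ex 485/em 520 nm for 60 × 0.4 s.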

[4] = target: P2Y purinoceptor 2 (Homo sapiens, UniProt P41231, S296A); experiment: Agonist activity at N-terminal HA epitope-tagged human P2Y2 receptor S296A mutant expressed in human 1321N1 cells assessed as increase in intracellular calcium level; type: functional, cell-based
Chain of P2Y purinoceptor 2 (Homo sapiens, UniProt P41231, S296A) (P41231 whole entry S296A): as the sequence (P41231 whole entry C278S) above, with S278C, S296A counted along it
Procedure, shortened: (§3)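 Retrovirally transduced stable 1321N1 astrocytoma lines (wild-type lines of differing expression, or mutants) in suspension, loaded with Oregon Green BAPTA-1/AM for 1 h at room temperature. Cells were plated at 150000 per well in Krebs-HEPES pH 7.4 and held 20 min at 28 °C in the dark.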

[5] = target: T2, P2Y purinoceptor 2 (Homo sapiens, UniProt P41231); experiment: Agonist activity at N-terminal HA epitope-tagged wild type 3 human P2Y2 receptor expressed in human 1321N1 cells assessed as increase in intracellular calcium level relative to carbachol; type: functional, cell-based; procedure, shortened: as §2
T2 sequence (P41231 whole entry): as the sequence (P41231 whole entry C278S) above, with S278C counted along it

[6] = target: T2, P2Y purinoceptor 2; experiment: Agonist activity at N-terminal HA epitope-tagged wild type 3 human P2Y2 receptor expressed in human 1321N1 cells assessed as increase in intracellular calcium level; type: functional, cell-based; procedure, shortened: as §3
[7] = target: T2, P2Y purinoceptor 2; experiment: Agonist activity at N-terminal HA epitope-tagged wild type 4 human P2Y2 receptor expressed in human 1321N1 cells assessed as increase in intracellular calcium level; type: functional, cell-based; procedure, shortened: as §3
[8] = target: T3, P2Y purinoceptor 2 (Homo sapiens, UniProt P41231, Y114A); experiment: Agonist activity at N-terminal HA epitope-tagged human P2Y2 receptor Y114A mutant expressed in human 1321N1 cells assessed as increase in intracellular calcium level; type: functional, cell-based; procedure, shortened: as §1
T3 sequence (P41231 whole entry Y114A): as the sequence (P41231 whole entry C278S) above, with Y114A, S278C counted along it

[9] = target: T2, P2Y purinoceptor 2; experiment: Agonist activity at N-terminal HA epitope-tagged wild type 4 human P2Y2 receptor expressed in human 1321N1 cells assessed as increase in intracellular calcium level relative to carbachol; type: functional, cell-based; procedure, shortened: as §2
[10] = tested on: P2Y purinoceptor 2 (Homo sapiens), P41231 [Y114A]; experiment: Agonist activity at N-terminal HA epitope-tagged human P2Y2 receptor Y114A mutant expressed in human 1321N1 cells assessed as increase in intracellular calcium level relative to carbachol; type: functional, cell-based; procedure, shortened: as §2
Chain of P2Y purinoceptor 2 (Homo sapiens), P41231 [Y114A] (P41231 whole entry Y114A): as the sequence (P41231 whole entry C278S) above, with Y114A, S278C counted along it

[11] = target: T4, P2Y purinoceptor 2 (Homo sapiens, UniProt P41231, R177A/R180A); experiment: Agonist activity at N-terminal HA epitope-tagged human P2Y2 receptor R177A_R180A double mutant expressed in human 1321N1 cells assessed as increase in intracellular calcium level; type: functional, cell-based; procedure, shortened: as §1
T4 sequence (P41231 whole entry R177A/R180A): as the sequence (P41231 whole entry C278S) above, with R177A, R180A, S278C counted along it

[12] = tested on: P2Y purinoceptor 2 (Homo sapiens), P41231 [R177A,R180A]; experiment: Agonist activity at N-terminal HA epitope-tagged human P2Y2 receptor R177A_R180A double mutant expressed in human 1321N1 cells assessed as increase in intracellular calcium level relative to carbachol; type: functional, cell-based; procedure, shortened: as §2
Chain of P2Y purinoceptor 2 (Homo sapiens), P41231 [R177A,R180A] (P41231 whole entry R177A/R180A): as the sequence (P41231 whole entry C278S) above, with R177A, R180A, S278C counted along it

[13] = target: P2Y purinoceptor 2 (Homo sapiens, UniProt P41231, R177A); experiment: Agonist activity at N-terminal HA epitope-tagged human P2Y2 receptor R177A mutant expressed in human 1321N1 cells assessed as increase in intracellular calcium level; type: functional, cell-based; procedure, shortened: as §1
Chain of P2Y purinoceptor 2 (Homo sapiens, UniProt P41231, R177A) (P41231 whole entry R177A): as the sequence (P41231 whole entry C278S) above, with R177A, S278C counted along it

[14] = tested on: P2Y purinoceptor 2 (Homo sapiens), P41231 [R177A]; experiment: Agonist activity at N-terminal HA epitope-tagged human P2Y2 receptor R177A mutant expressed in human 1321N1 cells assessed as increase in intracellular calcium level relative to carbachol; type: functional, cell-based; procedure, shortened: as §2
Chain of P2Y purinoceptor 2 (Homo sapiens), P41231 [R177A] (P41231 whole entry R177A): as the sequence (P41231 whole entry C278S) above, with R177A, S278C counted along it

[15] = target: P2Y purinoceptor 2 (Homo sapiens, UniProt P41231, R180A); experiment: Agonist activity at N-terminal HA epitope-tagged human P2Y2 receptor R180A mutant expressed in human 1321N1 cells assessed as increase in intracellular calcium level; type: functional, cell-based; procedure, shortened: as §1
Chain of P2Y purinoceptor 2 (Homo sapiens, UniProt P41231, R180A) (P41231 whole entry R180A): as the sequence (P41231 whole entry C278S) above, with R180A, S278C counted along it

[16] = tested on: P2Y purinoceptor 2 (Homo sapiens), P41231 [R180A]; experiment: Agonist activity at N-terminal HA epitope-tagged human P2Y2 receptor R180A mutant expressed in human 1321N1 cells assessed as increase in intracellular calcium level relative to carbachol; type: functional, cell-based; procedure, shortened: as §2
Chain of P2Y purinoceptor 2 (Homo sapiens), P41231 [R180A] (P41231 whole entry R180A): as the sequence (P41231 whole entry C278S) above, with R180A, S278C counted along it

[17] = target: P2Y purinoceptor 2 (Homo sapiens, UniProt P41231, R272A); experiment: Agonist activity at N-terminal HA epitope-tagged human P2Y2 receptor R272A mutant expressed in human 1321N1 cells assessed as increase in intracellular calcium level; type: functional, cell-based; procedure, shortened: as §1
Chain of P2Y purinoceptor 2 (Homo sapiens, UniProt P41231, R272A) (P41231 whole entry R272A): as the sequence (P41231 whole entry C278S) above, with R272A, S278C counted along it

[18] = target: T5, P2Y purinoceptor 2 (Homo sapiens, UniProt P41231, Y118A); experiment: Agonist activity at N-terminal HA epitope-tagged human P2Y2 receptor Y118A mutant expressed in human 1321N1 cells assessed as increase in intracellular calcium level; type: functional, cell-based; procedure, shortened: as §1
T5 sequence (P41231 whole entry Y118A): as the sequence (P41231 whole entry C278S) above, with Y118A, S278C counted along it

[19] = target: P2Y purinoceptor 2 (Homo sapiens, UniProt P41231, R194H); experiment: Agonist activity at N-terminal HA epitope-tagged human P2Y2 receptor R194H mutant expressed in human 1321N1 cells assessed as increase in intracellular calcium level; type: functional, cell-based; procedure, shortened: as §1
Chain of P2Y purinoceptor 2 (Homo sapiens, UniProt P41231, R194H) (P41231 whole entry R194H): as the sequence (P41231 whole entry C278S) above, with R194H, S278C counted along it

[20] = tested on: P2Y purinoceptor 2 (Homo sapiens), P41231 [R194H]; experiment: Agonist activity at N-terminal HA epitope-tagged human P2Y2 receptor R194H mutant expressed in human 1321N1 cells assessed as increase in intracellular calcium level relative to carbachol; type: functional, cell-based; procedure, shortened: as §2
Chain of P2Y purinoceptor 2 (Homo sapiens), P41231 [R194H] (P41231 whole entry R194H): as the sequence (P41231 whole entry C278S) above, with R194H, S278C counted along it

[21] = target: T6, P2Y purinoceptor 2 (Homo sapiens, UniProt P41231, Y198A); experiment: Agonist activity at N-terminal HA epitope-tagged human P2Y2 receptor Y198A mutant expressed in human 1321N1 cells assessed as increase in intracellular calcium level; type: functional, cell-based; procedure, shortened: as §1
T6 sequence (P41231 whole entry Y198A): as the sequence (P41231 whole entry C278S) above, with Y198A, S278C counted along it

[22] = tested on: P2Y purinoceptor 2 (Homo sapiens), P41231 [Y198A]; experiment: Agonist activity at N-terminal HA epitope-tagged human P2Y2 receptor Y198A mutant expressed in human 1321N1 cells assessed as increase in intracellular calcium level relative to carbachol; type: functional, cell-based; procedure, shortened: as §2
Chain of P2Y purinoceptor 2 (Homo sapiens), P41231 [Y198A] (P41231 whole entry Y198A): as the sequence (P41231 whole entry C278S) above, with Y198A, S278C counted along it

[23] = tested on: P2Y purinoceptor 2 (Homo sapiens), P41231 [C278S]; experiment: Agonist activity at N-terminal HA epitope-tagged human P2Y2 receptor C278S mutant expressed in human 1321N1 cells assessed as increase in intracellular calcium level relative to carbachol; type: functional, cell-based; procedure, shortened: as §2
Chain of P2Y purinoceptor 2 (Homo sapiens), P41231 [C278S] (P41231 whole entry C278S): as the sequence (P41231 whole entry C278S) above

[24] = tested on: P2Y purinoceptor 2 (Homo sapiens), P41231 [R272A]; experiment: Agonist activity at N-terminal HA epitope-tagged human P2Y2 receptor R272A mutant expressed in human 1321N1 cells assessed as increase in intracellular calcium level up to 300 uM relative to carbachol; type: functional, cell-based; procedure, shortened: as §2
Chain of P2Y purinoceptor 2 (Homo sapiens), P41231 [R272A] (P41231 whole entry R272A): as the sequence (P41231 whole entry C278S) above, with R272A, S278C counted along it

[25] = tested on: P2Y purinoceptor 2 (Homo sapiens), P41231 [Y118A]; experiment: Agonist activity at N-terminal HA epitope-tagged human P2Y2 receptor Y118A mutant expressed in human 1321N1 cells assessed as increase in intracellular calcium level relative to carbachol; type: functional, cell-based; procedure, shortened: as §2
Chain of P2Y purinoceptor 2 (Homo sapiens), P41231 [Y118A] (P41231 whole entry Y118A): as the sequence (P41231 whole entry C278S) above, with Y118A, S278C counted along it

[26] = tested on: P2Y purinoceptor 2 (Homo sapiens), P41231 [UNDEFINED MUTATION]; experiment: Ratio of efficacy for N-terminal HA epitope-tagged human P2Y2 receptor R194H mutant to efficacy for wild type 3 human P2Y2 receptor
[27] = target: T1, P2Y purinoceptor 2; experiment: Antagonist activity at N-terminal HA epitope-tagged human P2Y2 receptor C278S mutant expressed in human 1321N1 cells assessed as inhibition of UTP-induced calcium mobilization; type: functional, cell-based
Procedure, shortened: (§4)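 1321N1 cells expressing wild-type or mutant receptor were dye-loaded with Oregon Green BAPTA-1/AM in Krebs-HEPES pH 7.4. Antagonist was preincubated for 20 min at 28 °C in the dark. Cells were then stimulated with UTP at a concentration giving 80-90% of maximal response. Calcium fluorescence read at 520 nm (excitation 485 nm).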

[28] = target: T2, P2Y purinoceptor 2; experiment: Antagonist activity at N-terminal HA epitope-tagged wild type 3 human P2Y2 receptor expressed in human 1321N1 cells assessed as inhibition of UTP-induced calcium mobilization; type: functional, cell-based; procedure, shortened: as §4
[29] = target: T3, P2Y purinoceptor 2; experiment: Antagonist activity at N-terminal HA epitope-tagged human P2Y2 receptor Y114A mutant expressed in human 1321N1 cells assessed as inhibition of UTP-induced calcium mobilization; type: functional, cell-based; procedure, shortened: as §4
[30] = tested on: P2Y purinoceptor 2 (Homo sapiens), P41231 [UNDEFINED MUTATION]; experiment: Ratio of IC50 for N-terminal HA epitope-tagged human P2Y2 receptor C278S mutant to IC50 for wild type 3 human P2Y2 receptor
[31] = target: T4, P2Y purinoceptor 2; experiment: Antagonist activity at N-terminal HA epitope-tagged human P2Y2 receptor R177A_R180A double mutant expressed in human 1321N1 cells assessed as inhibition of UTP-induced calcium mobilization; type: functional, cell-based; procedure, shortened: as §4
[32] = tested on: P2Y purinoceptor 2 (Homo sapiens), P41231 [R177A]; experiment: Antagonist activity at N-terminal HA epitope-tagged human P2Y2 receptor R177A mutant expressed in human 1321N1 cells assessed as inhibition of UTP-induced calcium mobilization; type: functional, cell-based; details: concentration not given here
[33] = tested on: P2Y purinoceptor 2 (Homo sapiens), P41231 [R180A]; experiment: Antagonist activity at N-terminal HA epitope-tagged human P2Y2 receptor R180A mutant expressed in human 1321N1 cells assessed as inhibition of UTP-induced calcium mobilization; type: functional, cell-based; details: concentration not given here
[34] = target: T5, P2Y purinoceptor 2; experiment: Antagonist activity at N-terminal HA epitope-tagged human P2Y2 receptor Y118A mutant expressed in human 1321N1 cells assessed as inhibition of UTP-induced calcium mobilization; type: functional, cell-based; procedure, shortened: as §4
[35] = target: T6, P2Y purinoceptor 2; experiment: Antagonist activity at N-terminal HA epitope-tagged human P2Y2 receptor Y198A mutant expressed in human 1321N1 cells assessed as inhibition of UTP-induced calcium mobilization; type: functional, cell-based; procedure, shortened: as §4

Chain of P2Y purinoceptor 2 (Homo sapiens), P41231 [UNDEFINED MUTATION] (P41231 whole entry, looked up, stated change not applied): as the sequence (P41231 whole entry C278S) above, with S278C counted along it

Nc1ncnc2c1ncn2[C@@H]1O[C@H](COP(=O)(O)OP(=O)(O)OP(=O)(O)OP(=O)(O)OC[C@H]2O[C@@H](n3cnc4c(N)ncnc43)[C@H](O)[C@@H]2O)[C@@H](O)[C@H]1O [DIADENOSINE TETRAPHOSPHATE]
Ratio EC50 [1]: 560 | EC50 [2]: 81000 nM | Efficacy [3]: 12% | EC50 [4]: > 300000 nM | Efficacy [5]: 68% | EC50 [6]: 145 nM | EC50 [7]: 167 nM | EC50 [8]: 170 nM | Efficacy [9]: 100% | Efficacy [10]: 128% | EC50 [11]: 665 nM | Efficacy [12]: 98% | EC50 [13]: 1230 nM | Efficacy [14]: 86% | EC50 [15]: 423 nM | Efficacy [16]: 68% | EC50 [17]: 740000 nM | EC50 [18]: 345 nM | EC50 [19]: 185 nM | Efficacy [20]: 149% | EC50 [21]: 335 nM | Efficacy [22]: 117% | Efficacy [23]: inactive | Efficacy [24]: inactive | Efficacy [25]: 15% | Ratio efficacy [26]: 2

Nc1c(S(=O)(=O)O)cc(Nc2ccc(Nc3nc(Cl)nc(Nc4cccc(S(=O)(=O)O)c4)n3)c(S(=O)(=O)O)c2)c2c1C(=O)c1ccccc1C2=O [RB 2]
IC50 [27]: 1050 nM | IC50 [28]: 1620 nM | IC50 [29]: > 100000 nM | Ratio IC50 [30]: 0.6 | IC50 [31]: 18600 nM | inhibition [32]: 55% | inhibition [33]: 55% | IC50 [34]: 1570 nM | IC50 [35]: 9300 nM
